Screening results: PubChem BioAssay, several laboratories
In the library only some 9.6% were active in any assay of this set; here they are far more common.
PMI activator – activators of human phosphomannose isomerase; P34949; purified human PMI, coupled resazurin fluorescence, 20 min; hits give high values; 1 = vehicle control, 0 substrate-free wells; activation factor at 20 µM; hit rate 0.005% among 190,000;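 active = activation factor of 2 or more at 20 µM, relative to plate controls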
Target sequence (P34949 whole entry, looked up): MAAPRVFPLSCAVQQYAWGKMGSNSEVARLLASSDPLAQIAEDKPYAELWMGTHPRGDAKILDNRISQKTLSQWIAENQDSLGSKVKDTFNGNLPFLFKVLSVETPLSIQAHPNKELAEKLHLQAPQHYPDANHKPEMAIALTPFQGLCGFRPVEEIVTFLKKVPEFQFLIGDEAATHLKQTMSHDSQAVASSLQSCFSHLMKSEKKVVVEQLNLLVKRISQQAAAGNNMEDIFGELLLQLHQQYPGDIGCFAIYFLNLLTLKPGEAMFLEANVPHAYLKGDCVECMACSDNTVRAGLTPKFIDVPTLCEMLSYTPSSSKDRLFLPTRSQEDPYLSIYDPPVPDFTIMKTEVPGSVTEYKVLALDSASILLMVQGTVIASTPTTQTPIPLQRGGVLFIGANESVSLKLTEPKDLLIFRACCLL
bCat KO growth – beta-catenin-lacking colon tumor cell growth suppression. HCT116 beta-catenin knockout viability, CellTiter-Glo, 60 h; hits give low values. viability, % at 10 µM. hit rate 1.5% among 140,000;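 active = viability at or under a set limit, the compound median less 4 SD, cut at about 6% in these data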;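 note: 0% = Hyamine 1622 control at 20 µM and 100% = untreated cell control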
L major viab – reduces viability of Leishmania major promastigotes; inhibition, % at 10 µM; AID 1063; resazurin fluorescence viability; hit rate 9% among 200,000; in the data active = inhibition above about 50%;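 note: promastigotes grown with compound for 44 hours at 28 °C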
HCT116 PTEN-null – growth suppressors of cells with PTEN tumor suppressor deletion; HCT116 PTEN-null viability, CellTiter-Glo, 60 h; hits give low values; viability, % at 10 µM; hit rate 1.2% among 140,000; AID 827;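 active = viability at or below a set limit, 4 SD under the median of all tested compounds, cut at about 3.7% in these data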;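 note: PTEN knockout HCT116 line with beta catenin targeted HCT116 as companion control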
PMI act satM6P – activators of human phosphomannose isomerase at near-saturating mannose 6-phosphate; AID 1216; coupled PMI enzyme assay, resazurin fluorescence, 20 min; hits give high values; 1 = untreated enzyme, 0 = substrate-free blank; P34949; activation factor at 20 µM; hit rate 0.34% among 190,000;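 active = activation factor of 2 or more at 20 µM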
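test system = human PMI in coupled enzyme assay | medium = HEPES-buffered pH 7.4 with magnesium and detergent | also added = 1.0 mM mannose-6-phosphate substrate with 0.22 mM NADP+ | compound = 20 µM single dose | times = 20 min incubation at room temperature | measured by = resorufin fluorescence (Ex 544/Em 590 nm) from resazurin via diaphorase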
* hit, by the source's call; · = not tested or not shown.

SMILES	PMI activator	bCat KO growth	L major viab	HCT116 PTEN-null	PMI act satM6P
CC(C)(C)NC(=O)CN(Cc1cccs1)C(=O)C1COc2ccccc2O1 (stereo not given)	0.8	98	7	108	0.9
OCCCCNCc1ccc(OCc2ccccc2)cc1	1	77	90*	95	1.1
C=CCn1c(CCCNC(=O)c2ccccc2OC)nc2ccccc21	1	·	-4	·	1
CCOc1ccc(-c2nnn(CC(=O)Nc3cc(OC)ccc3OC)n2)cc1OCC	0.9	108	0	94	0.9
COC(=O)c1cc2c(ccn2-c2ccc(F)cc2)n1Cc1cccc(OC)c1	0.8	76	98*	68	0.9
COc1ccc(-c2ccc(/C=N/N3C(=O)C4C5C=CC(C6CC56)C4C3=O)o2)c([N+](=O)[O-])c1 (stereo not given)	0.8	97	1	100	0.6
CCOC(=O)C1(CCc2ccccc2)CCN(C(=O)C2CCCO2)CC1 (stereo not given)	1	·	0	·	1
CCCCCCN1C=C/C(=C\C=C(C#N)C#N)c2ccccc21	0.8	57	8	66	0.8
CNC(=O)c1ccc(Nc2nnc(-c3ccc(C)c(S(=O)(=O)NCC4CCCO4)c3)c3ccccc23)cc1 (stereo not given)	0.8	88	-4	95	1
CC(OC(=O)c1cc(-c2cccnc2)nc2ccccc12)C(=O)Nc1ccc2ccccc2c1 (stereo not given)	1	84	75*	80	0.9
COc1cc(OC)cc(C(=O)Nc2nnc(NC(=S)Nc3ccccc3)s2)c1	0.8	67	55*	59	1
COc1ccc(-c2cnnc(N/N=C/c3ccc(C)o3)n2)cc1	1	·	0	·	1
Cc1nn(-c2ccccc2)c2sc(C(=O)N(CC(=O)NC(C)(C)C)Cc3ccco3)cc12	0.9	67	60*	42	0.8
COc1ccc2[nH]c3c(N4CCC(O)(c5cccc(C(F)(F)F)c5)CC4)ncnc3c2c1	0.8	4.5*	100*	5	0.8
Oc1ccc(NCc2cccc(OCc3ccccc3)c2)cc1	0.6	·	7	·	0.4
COc1ccc(C2C(C#N)=C(N)N(c3cccnc3)C3=C2C(=O)CCC3)cc1Cn1cc([N+](=O)[O-])cn1 (stereo not given)	0.9	80	89*	72	0.5
O=C(NCc1ccc2c(c1)OCO2)C1CCN(c2ccc(S(=O)(=O)N3CCCC3)cc2)CC1	0.8	66	97*	67	0.8
Cn1cccc1Cc1nnc(SCC(=O)NCC2CCCO2)n1C (stereo not given)	1	·	4	·	1
CCOc1ccc(CNCCc2ccc(S(N)(=O)=O)cc2)cc1	1.1	·	20	·	1
CCOc1ccccc1/C=N/NC(=O)c1cccc(Cl)c1	1	100	-10	103	1
O=S(=O)(N1CCCCCC1)N1CCN(S(=O)(=O)N2CCCCC2)CC1	1.1	90	-4	102	1.1
COc1cccc(C(=O)NCCN2CCOCC2)c1	1	111	0	111	1.1
Cc1ccc(SCCNC(=O)c2ccccc2)cc1	0.9	77	0	89	0.9
CCOCCn1c(=NC(=O)c2cc(Cl)sc2Cl)sc2cc(S(N)(=O)=O)ccc21	0.9	4.9*	2	5	1
CCc1ccc(-n2c(C)n[nH]c2=S)cc1	0.9	·	-6	·	0.9
SMILES	PMI activator	bCat KO growth	L major viab	HCT116 PTEN-null	PMI act satM6P
CN(C)S(=O)(=O)c1ccc(C(=O)NCC(=O)N/N=C/c2ccccc2Cl)cc1	1	·	68*	·	0.9
CCc1ccc(NC(=O)C(CC)Sc2nc3cc4c(cc3c(=O)n2Cc2ccco2)OCO4)cc1 (stereo not given)	0.9	1.8*	9	15	0.9
CCN1CCN(C(=O)NC(c2ccc(C)c(F)c2)C(Cl)Cl)CC1 (stereo not given)	1.1	·	12	·	1.1
CCCCCCCn1ccc(=N)cc1	0.8	15	38	18	0.8
CCC(=O)Nc1ccc(S(=O)(=O)N2CCOCC2)cc1	0.9	96	2	93	0.9
Cc1[nH]c2ccccc2c1C(=O)CN1CCCCC1CCO (stereo not given)	0.9	76	3	87	0.9
Cc1cc(N=Cc2c(O)n(-c3ccc(C)c(C)c3)c(=O)c3ccccc23)no1	0.8	33	54*	28	1
NC(=O)c1ccccc1N/C=C/C(=O)c1ccc(Cl)cc1Cl	0.8	72	86*	66	0.9
O=C1N(CCCCN2C(=O)C3(OCCO3)c3ccccc32)c2ccccc2C12OCCO2	0.9	86	59*	78	0.9
Cc1ccc(NC(=S)NCCN(C2CCCCC2)C2CCCC2)cc1C	1	·	64*	·	0.9
CC1=CC(C)(C)N2C(=O)C3(C(C#N)=C(N)Oc4cc(O)ccc43)c3cccc1c32 (stereo not given)	0.8	71	56*	67	0.9
O=C(CSCc1ccccc1)N/N=C/c1ccccc1OCc1ccccc1	1	94	0	103	1
COc1ccc(C(=O)/C=C2\NCC3c4ccccc4CCN3C2=O)cc1 (stereo not given)	1.5	89	3	96	2.4*
O=C(COC(=O)Cn1cnc2ccccc2c1=O)Nc1ccccc1Sc1ccc(Cl)cc1	0.8	84	69*	80	1
O=C(Nc1ccc(CN2CCOCC2)cc1)c1ccc(-c2ccc(Br)cc2)o1	0.9	14	83*	17	0.9
CCCc1nc2ccc(NC(=O)c3cccs3)cc2c(=O)n1Cc1ccccc1Cl	0.8	72	50*	69	0.8
Cc1cc(-c2ccc(/C=N/n3cnnc3)o2)ccc1Cl	1.1	88	65*	85	1
C/C(=N\NC(=O)c1ccc(Cn2cc([N+](=O)[O-])cn2)o1)c1cccc(NC(=O)C(C)C)c1	1	100	-5	88	0.9
COc1ccc(C2(CNS(=O)(=O)c3ccccc3)CCOCC2)cc1	1	·	41	·	1.1
O=C(Nc1ccc(F)cc1)Nc1ccc(N2CCCC2)c(S(=O)(=O)Nc2ccccc2Cl)c1	1	2.8*	98*	1.9*	1.1
CCOc1ccc(C(=O)CCN2CCCCC2)cc1	0.8	88	10	90	0.9
CCOc1ccccc1NC(=O)Cn1nnc(-c2ccc(OCC)c(OCC)c2)n1	1	2.0*	1	2.8*	1
O=[N+]([O-])c1ccc(/C=N/Nc2nc(N3CCOCC3)nc(N3CCOCC3)n2)cc1	0.9	·	-4	·	1
CCN1C(=O)/C(=C\N(C)C)c2ccccc21	1	95	-3	97	1
Nc1c2c(nc3ccn(-c4ccccc4)c(=O)c13)CCCCC2	1.1	96	42	85	1
